High-throughput results: PubChem, several laboratories
An excerpt weighted towards active compounds, which were near 2.5% of everything screened.
GalR3 antagonist: antagonists of human GalR3; inhibition, % at 3 µM; AID 651719; 0.44% of 360,000 active; HEK293 GalR3-CNG cAMP membrane potential fluorescence; galR3 body fused to GalR1 C-terminus; O60755;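 active means inhibition above the screen-wide average plus 3 SD, cut at about 13% in these data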;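 further: forskolin and galanin both at EC90 stimulate the cells; cAMP rise reported by CNG channel membrane potential dye signal; 0% = forskolin plus galanin with DMSO and 100% = forskolin alone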
NR2E3 ag-1: human photoreceptor-specific nuclear receptor agonism | Q9Y5X4 | CHO-S Gal4-NCOR/VP16-NR2E3 two-hybrid, luciferase | inhibition of corepressor binding, % at 3.98 µM | 0.35% of 360,000 active;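 active means inhibition above the mean of all tested compounds plus 3 SD, cut at about 70% in these data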;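 further: 0% = DMSO with NR2E3 transfected cells and 100% = cells lacking NR2E3 construct; higher means lower luciferase signal from less NR2E3 corepressor binding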
Target sequence (Q9Y5X4 whole entry, looked up, the tested form may be a part): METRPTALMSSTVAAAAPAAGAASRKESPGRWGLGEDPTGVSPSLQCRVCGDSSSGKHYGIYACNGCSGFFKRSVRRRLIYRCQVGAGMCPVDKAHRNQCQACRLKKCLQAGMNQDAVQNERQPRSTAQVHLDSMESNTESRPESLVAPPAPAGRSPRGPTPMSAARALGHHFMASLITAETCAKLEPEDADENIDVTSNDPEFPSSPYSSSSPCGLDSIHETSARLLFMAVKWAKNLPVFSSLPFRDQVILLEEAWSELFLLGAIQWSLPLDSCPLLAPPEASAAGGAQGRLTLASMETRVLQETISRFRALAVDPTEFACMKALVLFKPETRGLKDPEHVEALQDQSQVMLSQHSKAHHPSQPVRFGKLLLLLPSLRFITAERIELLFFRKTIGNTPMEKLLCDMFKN
bovine MsrA act: activates bovine MsrA enzyme | purified bovine MsrA, absorbance read-out | activation, % at 10.6 µM | 0.3% of 360,000 active | AID 602163; in the data active means activation above about 7.5%;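 further: 0% = vehicle and 100% = reference activator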
MsrA inhibitor: inhibitors of bovine MsrA. purified bovine MsrA, absorbance read-out. inhibition, % at 15.5 µM. 0.75% of 360,000 active. AID 651718; in the data active means inhibition above about 4.5%;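 further: 0% = vehicle wells with enzyme and 100% = reference inhibitor wells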
NadD block: inhibitors of Staphylococcus aureus NadD; AID 602399; 0.78% of 360,000 active; inhibition, % at 20 µM; purified NadD enzyme, colorimetric absorbance read-out; in the data active means inhibition above about 26%
NR2E3 ag-2: NR2E3 (human) agonism; GST-NR2E3/biotin-RetCOR TR-FRET, 1536-well; 0.12% of 320,000 active; inhibition of corepressor binding, % at 4.78 µM;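 active means percent inhibition above the cutoff of mean plus 3 SD of all tested compounds, set per screening campaign, cut at about 20% in these data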;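 further: 0% = DMSO wells and 100% = biotin wells as full block of FRET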
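Material: NR2E3–RetCOR corepressor complex / Amount: 1.35 nM GST-NR2E3 / Medium: Tris pH 7.5 / Compound: single nominal compound dose of 4.8 µM / Incubation: 5 h at 4 °C / Technique: TR-FRET, Eu(K)-anti-GST donor, streptavidin-D2 acceptor, ex 340, em 617/671 nm / Read-out basis: percent loss of FRET ratio relative to control wells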
Numbers without * were called inactive; . = not tested or not shown.

SMILES	GalR3 antagonist	NR2E3 ag-1	bovine MsrA act	MsrA inhibitor	NadD block	NR2E3 ag-2
O=C(CN1CCCCC1)c1ccccc1Cl	0	-10	-1	-1	-1	3
CC[N+](CC)(CC#CCO)CC#Cc1ccccc1	3	-26	2	-1	3	1
O=C1NC(=O)C(=Cc2ccc(SC3CCCCC3)o2)C(=O)N1	1	-8	-2	0	36*	4
O=c1[nH]c(=S)[nH]c(O)c1N=Nc1ccc2c(c1)OCCO2	-4	-80	-2	2	-5	-2
CC(Cc1ccccc1Sc1ccccc1O)N(C)C (centres undefined)	-6	18	-9	0	-9	4
C(#CCN1CCOCC1)COCC#Cc1ccccc1	-5	-10	-2	0	-3	0
CN1CCc2cc(O)cc3c2[C@H]1Cc1ccc(O)c(O)c1-3	0	-13	-7	0	-6	-2
O=C1NC(=O)C(=Cc2ccc(-c3cc(Cl)ccc3[N+](=O)[O-])o2)C(=O)N1	2	-18	1	3	38*	.
O=c1[nH]c(=O)n(CCC2=CCCCC2)c(O)c1/C=N/Nc1cccc2ccccc12	-5	-18	-3	1	31*	-3
O=C1C2CC=CCC2C(=O)N1SC(Cl)(Cl)Cl (centres undefined)	35*	.	.	0	.	.
COc1ccc(-c2ccc3c(c2)CN(c2cccc(Cl)c2)Cc2cnnn2-3)cc1	-8	-16	0	-2	8	.
CCCCn1c(NC(=O)c2ccc(Br)o2)c(C(=O)OCC)c2nc3ccccc3nc21	-7	-9	-4	2	9	30*
Oc1cc(Cl)c(Cl)cc1Cl	-4	.	.	-2	.	.
C[C@H]1[C@H](OC(=O)CCC(=O)NCc2ccc(C(=O)O)cc2)O[C@@H]2O[C@@]3(C)CC[C@H]4[C@H](C)CC[C@@H]1C24OO3	.	93*	-2	.	1	-2
C[C@H]1O[C@@H](OC2CC[C@]3(C=O)[C@H]4CC[C@]5(C)[C@@H](C6=CC(=O)OC6)CC[C@]5(O)[C@@H]4CC[C@]3(O)C2)CC2OC(C)(C)OC21 (some centres undefined)	34*	-12	-10	-1	-2	-3
Clc1ccc(NC2=NCCCS2)cc1Cl	-11	-7	-3	1	-18	5
CN1CCc2cc3c(c4c2C1Cc1ccccc1-4)OCO3 (centres undefined)	-12	-56	48*	1	9	4
COC(=O)NC(=S)Nc1ccccc1NC(=S)NC(=O)OC	.	-42	-2	1	0	.
COC(=O)C(NC(=S)N1CC2C[C@@H](C1)Cn1c2cccc1=O)C(C)C (some centres undefined)	-7	9	-11	0	-1	.
C[C@]12CCC3C(CCC4=CC(O)CC[C@@]43/C=N/O)C1(O)CCC2C1=CC(=O)OC1 (some centres undefined)	15*	-4	-7	0	-4	1
Cc1ccc(CN2C(=O)NC(=O)C3(Cc4c(nc5ccccn5c4=O)N4CCCCCC43)C2=O)cc1 (centres undefined)	-4	-16	-3	0	21	-3
NC(Cc1ccc(O)cc1)C(=O)NN=Cc1ccc(N(CCCl)CCCl)cc1 (centres undefined)	-1	-1	-6	7.7*	14	.
CCOC(=O)C(NC(C)=O)C(OC(C)=O)c1cccc(N(CCCl)CCCl)c1 (centres undefined)	13*	-6	-1	1	-1	0
C[C@]12CC[C@H]3[C@@H](CC[C@]4(O)C[C@@H](O)CC[C@]34C=O)[C@@]1(O)CC[C@@H]2C1=CC(=O)OC1	15*	0	-5	-1	-4	0
COc1ccc(/C=C2/C(=O)NC(=O)N(c3ccc(C)c(C)c3)C2=O)cc1CN1C(=O)c2ccccc2C1=O	2	4	0	2	29*	-2
SMILES	GalR3 antagonist	NR2E3 ag-1	bovine MsrA act	MsrA inhibitor	NadD block	NR2E3 ag-2
CCCCN=C[C@]12CCC(O)CC1(O)CCC1[C@@H]2CC[C@]2(C)[C@H](C3C=CC(=O)O3)CCC12O (some centres undefined)	8	-24	0	0	-6	1
CN1C(=O)/C(=C\c2ccc(Br)s2)C(=O)NC1=S	-9	6	-2	0	34*	0
COc1ccc(CN2CCN(C(=O)Cc3ccccc3)CC2)cc1OC	-6	-26	0	0	0	.
CCN(CC)c1ccc(/C=C2/C(=O)NC(=O)N(CC3CCCO3)C2=O)cc1 (centres undefined)	-4	-36	-7	5.2*	8	3
COc1cc(/C=C2\C(=O)NC(=O)N(c3ccccc3)C2=O)cc(OC)c1OC	-3	7	1	-1	5	-2
O=c1[nH]c2ccccc2n1C1CCN(C(c2cccs2)c2nnnn2-c2ccc3c(c2)OCCO3)CC1 (centres undefined)	-5	22	-4	-1	16	.
CCOC(=O)[C@]12Cc3cc(OC)ccc3[C@H]1N(C1CCCCC1)C(=O)c1ccccc12	-6	31	-3	0	8	.
COc1ccc(CC(C)Nc2cccc(F)c2)cc1 (centres undefined)	-9	-12	-3	1	-3	0
Cn1cccc1/C=C1/C(=O)NC(=S)N(Cc2ccc(F)cc2)C1=O	-2	-22	-2	3	45*	-2
COc1ccc(CCNC2CCCCC2)cc1	-8	-16	-1	0	1	0
Cc1cccc(N2C(=O)NC(=O)/C(=C\c3ccc4c(c3)CCCN4Cc3ccccc3)C2=O)c1	-3	-23	-4	2	38*	-1
CC12CCC3C(CCC4(O)CC(O)CCC34C=NO)C1(O)CCC2C1=COC(=O)C1 (centres undefined)	23*	-7	-2	0	0	.
O=c1[nH]c(=S)n(C2CC2)c(O)c1/C=N/Nc1cccc2ccccc12	-10	-28	-3	1	30*	2
O=C1NC(=S)NC(=O)C1=Cc1ccc(Br)s1	-7	-2	1	0	46*	1
CC(C)(O)/C=C/C(=O)[C@](C)(O)C1[C@H](O)C[C@@]2(C)C3CC=C4C(C[C@H](O)[C@@H](O)C4(C)C)[C@]3(C)C(=O)C[C@]12C (some centres undefined)	.	40	6	.	2	.
Clc1cccc(N2Cc3cc(-c4ccccc4)ccc3-n3nncc3C2)c1	-6	26	-5	0	33*	.
O=C(Nc1nccs1)c1c(O)c2c(n(Cc3ccco3)c1=O)CCCC2	3	-38	-2	0	4	3
COc1ccccc1-n1c(/C=C/c2ccc(O)cc2)nc2ccccc2c1=O	-2	-6	-2	4.6*	8	2
